Laboratory results reported in ChEMBL document CHEMBL3585281, “Antibacterial Labdane Diterpenoids from Vitex vestita” (2015).
Converted amounts (≈) assume the structure as drawn.

Legend:
Assay type in all cases: functional
Enterococcus faecium [1] = test: Antibacterial activity against Enterococcus faecium N733 after 18 hrs by agar dilution method; details: N733, 18 h
How it was run: (§1)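 Agar-dilution MIC against Gram-positive strains. Compounds in DMSO, geometric dilutions giving final 100−0.75 mg/L in Mueller Hinton agar. Strains grown 18 h at 37 °C in trypticase soy broth, diluted in sterile water, spotted by Steers inoculator (about 1000 UFC/spot). Plates incubated 18 h at 37 °C; DMSO blank; ofloxacin positive control. MIC = lowest concentration with no visible growth.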

HCT-116 [2] = test: Cytotoxicity against human HCT116 cells assessed as growth inhibition at 10^-6 M after 72 hrs by MTS assay relative to control; details: HCT-116, 72 h, read-out: GI
How it was run: (§2)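 Cells from ATCC; HCT-116 grown in RPMI 1640 and MRC5 in DMEM, each with 10% FCS and 1% glutamine, 37 °C, 5% CO2. Seeded at 2.5 × 10^3 cells/well, cultured 24 h, then exposed to compounds at 1 and 10 μM final for 72 h. MTS read-out, absorbance 490 nm; percent index from treated/control OD490 × 100, three experiments.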

Enterococcus faecalis [3] = test: Antibacterial activity against Enterococcus faecalis CIP 104676 after 18 hrs by agar dilution method; details: CIP 104676, 18 h; how it was run: as §1
MRC5 [4] = test: Cytotoxicity against human MRC5 cells assessed as growth inhibition at 10^-5 M after 72 hrs by MTS assay relative to control; details: MRC5, 72 h, read-out: GI; how it was run: as §2
MRC5 [5] = test: Cytotoxicity against human MRC5 cells assessed as growth inhibition at 10^-6 M after 72 hrs by MTS assay relative to control; details: MRC5, 72 h, read-out: GI; how it was run: as §2
Enterococcus faecalis [6] = test: Antibacterial activity against Enterococcus faecalis N491 after 18 hrs by agar dilution method; details: N491, 18 h; how it was run: as §1
Listeria monocytogenes [7] = test: Antibacterial activity against Listeria monocytogenes N836 after 18 hrs by agar dilution method; details: N836, 18 h; how it was run: as §1
Staphylococcus aureus [8] = test: Antibacterial activity against Staphylococcus aureus ATCC 9144 oxford after 18 hrs by agar dilution method; how it was run: as §1
Enterococcus gallinarum [9] = test: Antibacterial activity against Enterococcus gallinarum N489 after 18 hrs by agar dilution method; details: N489, 18 h; how it was run: as §1
HCT-116 [10] = test: Cytotoxicity against human HCT116 cells assessed as growth inhibition at 10^-5 M after 72 hrs by MTS assay relative to control; details: HCT-116, 72 h, read-out: GI; how it was run: as §2
[11] = tested on: Staphylococcus lugdunensis; test: Antibacterial activity against Staphylococcus lugdunensis ATCC 43809 after 18 hrs by agar dilution method; details: ATCC 43809, 18 h; how it was run: as §1
Enterococcus gallinarum [12] = test: Antibacterial activity against Enterococcus gallinarum N492 after 18 hrs by agar dilution method; details: N492, 18 h; how it was run: as §1
Enterococcus faecalis [13] = test: Antibacterial activity against Enterococcus faecalis N518 after 18 hrs by agar dilution method; details: N518, 18 h; how it was run: as §1
[14] = tested on: Staphylococcus saprophyticus; test: Antibacterial activity against Staphylococcus saprophyticus E260 after 18 hrs by agar dilution method; details: E260, 18 h; how it was run: as §1
Listeria monocytogenes [15] = test: Antibacterial activity against Listeria monocytogenes N851 after 18 hrs by agar dilution method; details: N851, 18 h; how it was run: as §1
Staphylococcus aureus [16] = test: Antibacterial activity against Staphylococcus aureus CIP 5710 after 18 hrs by agar dilution method; details: CIP 5710, 18 h; how it was run: as §1
Enterococcus faecium [17] = test: Antibacterial activity against Enterococcus faecium CIP 107387 after 18 hrs by agar dilution method; details: CIP 107387, 18 h; how it was run: as §1
[18] = tested on: Enterococcus casseliflavus; test: Antibacterial activity against Enterococcus casseliflavus CIP 103018 after 18 hrs by agar dilution method; details: CIP 103018, 18 h; how it was run: as §1
[19] = tested on: Enterococcus casseliflavus; test: Antibacterial activity against Enterococcus casseliflavus N487 after 18 hrs by agar dilution method; details: N487, 18 h; how it was run: as §1
Bacillus cereus [20] = test: Antibacterial activity against Bacillus cereus CIP 6624 after 18 hrs by agar dilution method; details: CIP 6624, 18 h; how it was run: as §1
Enterococcus faecium [21] = test: Antibacterial activity against Enterococcus faecium N823 after 18 hrs by agar dilution method; details: N823, 18 h; how it was run: as §1
Mammaliicoccus sciuri = test: Antibacterial activity against Staphylococcus sciuri N993 after 18 hrs by agar dilution method; details: N993, 18 h; how it was run: as §1
Enterococcus faecium [22] = test: Antibacterial activity against Enterococcus faecium N490 after 18 hrs by agar dilution method; details: N490, 18 h; how it was run: as §1
Staphylococcus aureus [23] = test: Antibacterial activity against Staphylococcus aureus ATCC 25923 after 18 hrs by agar dilution method; details: ATCC 25923, 18 h; how it was run: as §1
[24] = tested on: Staphylococcus haemolyticus; test: Antibacterial activity against Staphylococcus haemolyticus CIP 8156 after 18 hrs by agar dilution method; details: CIP 8156, 18 h; how it was run: as §1
Enterococcus hirae = test: Antibacterial activity against Enterococcus hirae CIP 5855 after 18 hrs by agar dilution method; details: CIP 5855, 18 h; how it was run: as §1
Staphylococcus aureus [25] = test: Antibacterial activity against Staphylococcus aureus CIP 483 after 18 hrs by agar dilution method; details: CIP 483, 18 h; how it was run: as §1
Streptococcus agalactiae = test: Antibacterial activity against Streptococcus agalactiae CIP 103227 after 18 hrs by agar dilution method; details: ATCC 13813, 18 h; how it was run: as §1
Staphylococcus aureus [26] = test: Antibacterial activity against Staphylococcus aureus CIP 53156 after 18 hrs by agar dilution method; details: CIP 53156, 18 h; how it was run: as §1
Staphylococcus aureus [27] = test: Antibacterial activity against Staphylococcus aureus CRBIP 2121 after 18 hrs by agar dilution method; details: CRBIP 2121, 18 h; how it was run: as §1
Enterococcus faecalis [28] = test: Antibacterial activity against Enterococcus faecalis N520 after 18 hrs by agar dilution method; details: N520, 18 h; how it was run: as §1
Enterococcus durans = test: Antibacterial activity against Enterococcus durans CIP 104999 after 18 hrs by agar dilution method; details: CIP 104999, 18 h; how it was run: as §1
Staphylococcus aureus [29] = test: Antibacterial activity against Staphylococcus aureus CIP 53154 after 18 hrs by agar dilution method; details: CIP 53154, 18 h; how it was run: as §1
Enterococcus faecalis [30] = test: Antibacterial activity against Enterococcus faecalis CIP 103214 after 18 hrs by agar dilution method; details: CIP 103214, 18 h; how it was run: as §1
Bacillus cereus [31] = test: Antibacterial activity against Bacillus cereus N349 after 18 hrs by agar dilution method; details: N349, 18 h; how it was run: as §1
Enterococcus faecium [32] = test: Antibacterial activity against Enterococcus faecium N507 after 18 hrs by agar dilution method; details: N507, 18 h; how it was run: as §1
Bacillus cereus [33] = test: Antibacterial activity against Bacillus cereus N190 after 18 hrs by agar dilution method; details: N190, 18 h; how it was run: as §1
Listeria monocytogenes [34] = test: Antibacterial activity against Listeria monocytogenes N783 after 18 hrs by agar dilution method; details: N783, 18 h; how it was run: as §1
Enterococcus gallinarum [35] = test: Antibacterial activity against Enterococcus gallinarum CIP 105985 after 18 hrs by agar dilution method; details: CIP 105985, 18 h; how it was run: as §1
Bacillus cereus [36] = test: Antibacterial activity against Bacillus cereus N258 after 18 hrs by agar dilution method; details: N258, 18 h; how it was run: as §1
Staphylococcus aureus [37] = test: Antibacterial activity against Staphylococcus aureus CIP 7625 after 18 hrs by agar dilution method; details: CIP 7625, 18 h; how it was run: as §1
[38] = tested on: Staphylococcus epidermidis; test: Antibacterial activity against Staphylococcus epidermidis CIP 53124 after 18 hrs by agar dilution method; details: CIP 53124, 18 h; how it was run: as §1
Listeria monocytogenes [39] = test: Antibacterial activity against Listeria monocytogenes CIP 103575 after 18 hrs by agar dilution method; details: CIP 103575, 18 h; how it was run: as §1
Bacillus spizizenii = test: Antibacterial activity against Bacillus subtilis ATCC 6633 after 18 hrs by agar dilution method; details: ATCC 6633, 18 h; how it was run: as §1
[40] = tested on: Staphylococcus saprophyticus; test: Antibacterial activity against Staphylococcus saprophyticus CIP 76125 after 18 hrs by agar dilution method; details: CIP 76125, 18 h; how it was run: as §1
[41] = tested on: Staphylococcus intermedius; test: Antibacterial activity against Staphylococcus intermedius N987 after 18 hrs by agar dilution method; details: N987, 18 h; how it was run: as §1
Enterococcus avium = test: Antibacterial activity against Enterococcus avium CIP 104053 after 18 hrs by agar dilution method; details: CIP 104053, 18 h; how it was run: as §1
Listeria innocua = test: Antibacterial activity against Listeria innocua E044 after 18 hrs by agar dilution method; details: E044, 18 h; how it was run: as §1
Enterococcus faecium [42] = test: Antibacterial activity against Enterococcus faecium CIP 103014 after 18 hrs by agar dilution method; details: CIP 103014, 18 h; how it was run: as §1
Corynebacterium striatum = test: Antibacterial activity against Corynebacterium striatum N840 after 18 hrs by agar dilution method; details: N840, 18 h; how it was run: as §1

MIC (Enterococcus faecium [1]): > 46 µM
MIC (Enterococcus faecalis [3]): > 46 µM
MIC (Enterococcus faecalis [6]): > 46 µM
MIC (Listeria monocytogenes [7]): > 46 µM
MIC (Staphylococcus aureus [8]): > 46 µM
MIC (Enterococcus gallinarum [9]): > 46 µM
MIC [11]: > 46 µM
MIC (Enterococcus gallinarum [12]): > 46 µM
MIC (Enterococcus faecalis [13]): > 46 µM
MIC [14]: > 46 µM
MIC (Listeria monocytogenes [15]): > 46 µM
MIC (Staphylococcus aureus [16]): > 46 µM
MIC (Enterococcus faecium [17]): > 46 µM
MIC [18]: > 46 µM
MIC [19]: > 46 µM
MIC (Bacillus cereus [20]): 46 µM (≈ 16.1 µg/mL)
MIC (Enterococcus faecium [21]): > 46 µM
MIC (Mammaliicoccus sciuri): > 46 µM
MIC (Enterococcus faecium [22]): > 46 µM
MIC (Staphylococcus aureus [23]): > 46 µM
MIC (Enterococcus hirae): > 46 µM
MIC (Staphylococcus aureus [25]): > 46 µM
MIC (Streptococcus agalactiae): > 46 µM
MIC (Staphylococcus aureus [26]): > 46 µM
MIC (Staphylococcus aureus [27]): > 46 µM
MIC (Enterococcus faecalis [28]): > 46 µM
MIC (Enterococcus durans): > 46 µM
MIC (Staphylococcus aureus [29]): > 46 µM
MIC (Enterococcus faecalis [30]): > 46 µM
MIC (Bacillus cereus [31]): 46 µM (≈ 16.1 µg/mL)
MIC (Enterococcus faecium [32]): > 46 µM
MIC (Bacillus cereus [33]): 23 µM (≈ 8.06 µg/mL)
MIC (Listeria monocytogenes [34]): > 46 µM
MIC (Enterococcus gallinarum [35]): > 46 µM
MIC (Bacillus cereus [36]): 46 µM (≈ 16.1 µg/mL)
MIC (Staphylococcus aureus [37]): > 46 µM
MIC [38]: > 46 µM
MIC (Listeria monocytogenes [39]): > 46 µM
MIC (Bacillus spizizenii): 46 µM (≈ 16.1 µg/mL)
MIC [40]: > 46 µM
MIC [41]: > 46 µM
MIC (Enterococcus avium): > 46 µM
MIC (Listeria innocua): > 46 µM
MIC (Enterococcus faecium [42]): > 46 µM
MIC (Corynebacterium striatum): > 46 µM
Structure (SMILES): CC1(C)CCC[C@]2(C)[C@@H]1CC[C@]1(CO)O[C@@H](C3=CC(=O)OC3O)C[C@H]12 (stereo not given in full)
inhibition of growth at 1 µM (HCT-116 [2]): 0%
inhibition of growth at 10 µM (MRC5 [4]): 92%
inhibition of growth at 1 µM (MRC5 [5]): 29%
inhibition of growth at 10 µM (HCT-116 [10]): 84%
MIC [24]: > 46 µM
